Assay results published in ChEMBL document CHEMBL4261590, “Design, synthesis, and evaluation of chalcone analogues incorporate α,β-Unsaturated ketone functionality as anti-lung cancer agents via evoking ROS to induce pyroptosis” (Eur J Med Chem, 2018).
Calls of active or inactive are those of the source. The rule behind the calls is not given here.

Experiments:
[1] = tested on: A549; assay: Antiproliferative activity against human A549 cells after 72 hrs by MTT assay; assay type: functional, cell-based; details: A549, 72 h
How it was run: (§1)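 Cells seeded at 3000 per well, cultured overnight, then exposed to compounds for 72 h at 37 °C, 5% CO2. MTT (5 mg/mL stock) added for 4 h, formazan dissolved in DMSO, absorbance read at 490 nm. Inhibition calculated as [1 − A treated/A control]×100%, and IC50 derived from the inhibition data. Mean ± SEM of three independent experiments.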

[2] = tested on: NCI-H460; assay: Antiproliferative activity against human NCI-H460 cells after 72 hrs by MTT assay; assay type: functional, cell-based; details: NCI-H460, 72 h; how it was run: as §1
[3] = tested on: NCI-H1975; assay: Antiproliferative activity against human NCI-H1975 cells after 72 hrs by MTT assay; assay type: functional, cell-based; details: NCI-H1975, 72 h; how it was run: as §1
[4] = tested on: NCI-H1975; assay: Antiproliferative activity against human NCI-H1975 cells at 5 uM after 72 hrs by MTT assay; assay type: functional, cell-based
How it was run: (§2)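 Single-concentration screen at 5 μM. Cells seeded at 3000 per well, cultured overnight, treated 72 h. MTT (5 mg/mL stock) added for 4 h, formazan dissolved in DMSO, absorbance at 490 nm. Growth inhibition rate = [1 − A treated/A control]×100%.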

[5] = tested on: A549; assay: Antiproliferative activity against human A549 cells at 5 uM after 72 hrs by MTT assay; assay type: functional, cell-based; how it was run: as §2
[6] = tested on: NCI-H460; assay: Antiproliferative activity against human NCI-H460 cells at 5 uM after 72 hrs by MTT assay; assay type: functional, cell-based; how it was run: as §2
[7] = tested on: NCI-H460; assay: Antiproliferative activity against human NCI-H460 cells at 5 uM after 12 to 72 hrs by MTT assay; assay type: functional, cell-based; details: TDE = time-dependent effect
How it was run: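 Time course at 5 μM, with exposures of 12, 24, 48 and 72 h. Cells seeded at 3000 per well after overnight attachment. Viability read by MTT (5 mg/mL stock, 4 h), formazan dissolved in DMSO, absorbance at 490 nm.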

[8] = tested on: NCI-H460; assay: Inhibition of colony formation in human NCI-H460 cells after 12 hrs by crystal violet staining-based assay; assay type: functional, cell-based
How it was run: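 Cells seeded at 1000 per well and grown overnight. Exposed to compounds at 1.25, 2.5 and 5 μM for 12 h, then switched to normal medium for about 8 days. Colonies stained with crystal violet and photographed.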

[9] = tested on: NCI-H460; assay: Induction of intracellular ROS accumulation in human NCI-H460 cells at 10 uM after 3 to 24 hrs by DCFH-DA staining-based flow cytometric analysis; assay type: functional, cell-based
How it was run: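 Cells plated at 300,000/well for 24 h, then treated at 10 μM for 3, 6, 12 and 24 h. Switched to serum-free medium and loaded with DCFH-DA (10 μM) for 30 min at 37 °C in the dark. Cells collected and analysed by flow cytometry.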

[10] = tested on: NCI-H460; assay: Induction of pyroptosis in human NCI-H460 cells pretreated with 20 mM NAC for 4 hrs followed by compound addition assessed as at 20 uM after 24 hrs by bright field microscopic analysis; assay type: functional, cell-based
How it was run: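 Cells plated at 300,000/well, pretreated with NAC (20 mM) for 4 h, then given compound at 20 μM for 24 h. Pyroptotic morphology recorded by bright-field microscopic imaging, with DMSO-treated cells as control.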

[11] = tested on: NCI-H460; assay: Induction of pyroptosis in human NCI-H460 cells assessed as reduction in pro-caspase-3 protein expression at 5 uM by Western blot analysis; assay type: functional, cell-based; details: TDE = time-dependent effect
[12] = tested on: Mus musculus; assay: (§3) Acute toxicity in BALB/c mouse assessed as mortality at 500 mg/kg, ip administered as single dose on day 1 measured during 14 days; assay type: organism-based; details: in vivo, 336 h
How it was run: (§4)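 Male wild-type BALB/c mice (26-33 g), randomised into groups of n=6 (vehicle, reference agent, test). Single intraperitoneal injection at 500 mg/kg on the first day only. Housed on a 12 h light-dark cycle at 25 °C with free water and diet. Deaths recorded over 14 days, then all animals euthanised.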

[13] = tested on: NCI-H460; assay: Induction of pyroptosis in human NCI-H460 cells assessed as release of cellular content at 20 uM after 19 to 24 hrs by bright field microscopic analysis; assay type: functional, cell-based
How it was run: (§5)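 Cells plated at 300,000/well 24 h before stimulation, then exposed to compound at 20 μM for 19 and 24 h. Cisplatin (20 μg/mL, 24 h) run alongside, with DMSO-treated cells as control. Morphology recorded by static bright-field microscopy.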

[14] = tested on: NCI-H460; assay: Induction of intracellular ROS accumulation in human NCI-H460 cells pre-treated with 5 mM NAC for 1 hr followed by compound addition at 10 uM for 3 hrs by DCFH-DA staining-based flow cytometric analysis; assay type: functional, cell-based
How it was run: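 Cells plated at 300,000/well for 24 h, pretreated with 5 mM NAC for 1 h, then given compound at 10 μM for 3 h. Loaded with DCFH-DA (10 μM) for 30 min at 37 °C in the dark in serum-free medium. Read by flow cytometry.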

[15] = tested on: NCI-H460; assay: Inhibition of colony formation in human NCI-H460 cells preincubated with 5 mM NAC for 1 hr followed by compound addition at 5 uM after 12 hrs by crystal violet staining-based assay; assay type: functional, cell-based
How it was run: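 Cells pre-incubated with 5 mM NAC for 1 h, then exposed to compound at 5 μM for 12 h. Medium replaced with fresh medium and colonies grown about 8 days. Colonies stained with crystal violet and imaged.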

[16] = tested on: NCI-H460; assay: Induction of pyroptosis in human NCI-H460 cells at 20 uM assessed as loss of osmotic potential at 20 uM after 19 to 24 hrs by bright field microscopic analysis; assay type: functional, cell-based; how it was run: as §5
[17] = tested on: NCI-H460; assay: Antiproliferative activity against human NCI-H460 cells assessed as reduction in cell viability preincubated with 5 mM NAC for 1 hr followed by compound addition at 5 uM after 48 hrs by MTT assay; assay type: functional, cell-based
How it was run: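 Cells pre-incubated with 5 mM NAC for 1 h, then exposed to compound at 5 μM for 48 h. Viability read by MTT at 490 nm after formazan solubilisation in DMSO. Groups compared against compound-only and NAC-only treatments.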

[18] = tested on: NCI-H460; assay: Induction of pyroptosis in human NCI-H460 cells assessed as cytoplasmic swelling at 20 uM after 19 to 24 hrs by bright field microscopic analysis; assay type: functional, cell-based; how it was run: as §5
[19] = as §3; assay type: organism-based; details: BALB/c, in vivo; how it was run: as §4

SMILES | Activity [4] | Activity [5] | Activity [6] | also measured
COc1cc(O)c(CC=C(C)C)c(O)c1C(=O)/C=C/c1ccc(O)cc1 [XANTHOHUMOL] |  |  |  | IC50 [1]: 11.9 µM; IC50 [2]: 7.5 µM; IC50 [3]: 13 µM
C=CC(=O)Nc1ccc(C(=O)/C=C/c2ccccc2C(F)(F)F)cc1 | Active | Active | Active | 
C=CC(=O)Nc1ccc(C(=O)/C=C/c2cc(OC)ccc2F)cc1 | Active |  | Active | 
C=CC(=O)Nc1ccc(C(=O)/C=C/c2ccc(N(C)C)cc2)cc1 | Active | inactive | Active | 
C=CC(=O)Nc1ccc(C(=O)/C=C/c2ccc(Cl)cc2)cc1 | Active | inactive | Active | 
C=CC(=O)Nc1ccc(C(=O)/C=C/c2cc(OC)c(OC)c(OC)c2)cc1 | Active |  | Active | IC50 [1]: 4 µM; IC50 [2]: 2 µM; Activity [7]: Tde; IC50 [3]: 5.4 µM; inhibition [8]: Dose-dependent effect
C=CC(=O)Nc1ccc(C(=O)/C=C/c2cccc(OC)c2OC)cc1 | Active |  | Active | 
C=CC(=O)Nc1ccc(C(=O)/C=C/c2cccc(Cl)c2Cl)cc1 | Active |  | Active | 
C=CC(=O)Nc1ccc(C(=O)/C=C/c2ccc(OC)cc2)cc1 | Active | inactive | Active | 
C=CC(=O)Nc1ccc(C(=O)/C=C/c2ccccc2Cl)cc1 | Active | Active | Active | Activity [9]: Active; Activity [10]: inactive; IC50 [1]: 3.2 µM; Activity [11]: Tde; Activity [12]: Non-Toxic; Activity [13]: Active; Activity [14]: inactive; inhibition [15]: inactive; IC50 [2]: 2.3 µM; Activity [7]: Tde; IC50 [3]: 5.7 µM; inhibition [8]: Dose-dependent effect; Activity [16]: Active; Activity [17]: inactive; Activity [18]: Active
C=CC(=O)Nc1ccc(C(=O)/C=C/c2ccccc2Br)cc1 | Active |  | Active | IC50 [1]: 4.4 µM; IC50 [2]: 2.2 µM; Activity [7]: Tde; IC50 [3]: 5.2 µM; inhibition [8]: Dose-dependent effect
Nc1ccc(C(=O)/C=C/c2ccccc2Cl)cc1 | Active | Active | Active | 
C=CC(=O)Nc1ccc(C(=O)/C=C/c2cc(OC)ccc2OC)cc1 | Active |  | Active | 
C=CC(=O)Nc1ccc(C(C)=O)cc1 | Active | Active | Active | 
C=CC(=O)Nc1ccc(C(=O)/C=C/c2c(F)cccc2F)cc1 | Active |  | Active | 
C=CC(=O)Nc1ccc(C(=O)/C=C/c2cccc(F)c2)cc1 | Active |  | Active | 
C=CC(=O)Nc1ccc(C(=O)/C=C/c2ccc(Cl)cc2Cl)cc1 | Active |  | Active | 
C=CC(=O)Nc1ccc(C(=O)/C=C/c2ccccc2F)cc1 | Active |  | Active | 
C=CC(=O)Nc1ccc(C(=O)/C=C/c2ccc(Cl)c(Cl)c2)cc1 | Active | inactive | Active | 
C=CC(=O)Nc1ccc(C(=O)/C=C/c2ccc(F)c(F)c2)cc1 | Active | inactive | Active | 
C=CC(=O)Nc1ccc(C(=O)/C=C/c2ccc(OC)c(OC)c2)cc1 | Active | inactive | Active | 
C=CC(=O)Nc1ccc(C(=O)/C=C/c2ccccc2)cc1 | Active |  | Active | 
O=C1/C(=C/c2ccccc2F)CNC/C1=C\c1ccccc1F |  |  |  | mortality at 336 h [19]: 33.3%
